Source: ChEMBL document CHEMBL4138044, “Withaferin A induces cell death and differentiation in multiple myeloma cancer stem cells” (Medchemcomm, 2017)

Assays:
[1] = tested on: Multiple myeloma cancer stem cell; assay: Antiproliferative activity against human multiple myeloma cancer stem cells after 72 hrs by MTT assay; format: functional, cell-based
Outline: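 MM-CSCs plated at 5000 cells/well and allowed to adhere 24 h, then exposed to 0–10 μM WFA for 72 h. MTT added for 2 h. Growth taken as absorbance relative to vehicle-control wells ×100. IC50 fitted from at least five concentrations; mean of three independent experiments ± SEM.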

[2] = Antiproliferative activity against human […] cells after 72 hrs by XTT assay; format: functional, cell-based
Outline: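 RPMI 8226 cells in RPMI 1640 with 10% FBS, plated at 15 000 cells/well and treated immediately with 0–10 μM WFA for 72 h. XTT added for 4 h. Growth as absorbance relative to vehicle control ×100. IC50 fitted from at least five concentrations; mean of three independent experiments ± SEM.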

IC50 [1]: 8.4 nM
Compound: CC(C)C[C@H](NC(=O)[C@H](Cc1ccccc1)NC(=O)c1cnccn1)B(O)O [BORTEZOMIB]
IC50 [2]: 3.6 nM
